Assay results gathered from unrelated publications.
Protocols differ between the studies behind these lines.
Melanocortin receptor 4: Melanocortin receptor 4 (Mus musculus, UniProt P56450)
Tspo: Translocator protein (Tspo, Rattus norvegicus, UniProt P16257)

Structure (SMILES)	target	assay	conditions	quantity	value
CC[C@H](C)[C@H](NC(=O)[C@H](CO)NC(=O)[C@H](Cc1ccc(O)cc1)NC(=O)[C@H](CC(=O)O)NC(=O)[C@H](CO)NC(=O)[C@@H](NC(=O)[C@H](Cc1ccccc1)NC(=O)[C@@H](NC(=O)CNC(=O)[C@H](CCC(=O)O)NC(=O)[C@H](C)NC(=O)[C@@H](N)Cc1ccc(O)cc1)[C@@H](C)O)[C@@H](C)CC)C(=O)N[C@@H](C)C(=O)N[C@@H](CCSC)C(=O)N[C@@H](CC(=O)O)C(=O)N[C@@H](CCCCN)C(=O)N[C@H](C(=O)N[C@@H](Cc1c[nH]cn1)C(=O)N[C@@H](CCC(N)=O)C(=O)N[C@@H](CCC(N)=O)C(=O)N[C@@H](CC(=O)O)C(=O)N[C@@H](Cc1ccccc1)C(=O)N[C@H](C(=O)N[C@@H](CC(N)=O)C(=O)N[C@@H](Cc1c[nH]c2ccccc12)C(=O)N[C@@H](CC(C)C)C(=O)N[C@@H](CC(C)C)C(=O)N[C@@H](C)C(=O)N[C@@H](CCC(N)=O)C(=O)N[C@@H](CCCCN)C(=O)NCC(=O)N[C@@H](CCCCN)C(=O)N[C@@H](CCCCN)C(=O)N[C@@H](CC(N)=O)C(=O)N[C@@H](CC(=O)O)C(=O)N[C@@H](Cc1c[nH]c2ccccc12)C(=O)N[C@@H](CCCCN)C(=O)N[C@@H](Cc1c[nH]cn1)C(=O)N[C@@H](CC(N)=O)C(=O)N[C@H](C(=O)N[C@H](C(=O)N[C@@H](CCC(N)=O)C(=O)O)[C@@H](C)O)[C@@H](C)CC)C(C)C)[C@@H](C)CC	Glucagon-like peptide 2 receptor (GLP2R, Homo sapiens, UniProt O95838)	reporter gene, agonist, luciferase		EC50	> 1000 nM
N=C(N)NCCC[C@H](NC(=O)[C@H](CC(=O)O)NC(=O)[C@H](Cc1c[nH]c2ccccc12)NC(=O)[C@@H](N)CCCNC(=N)N)C(=O)N[C@@H](Cc1ccccc1)C(=O)NCC(=O)O	Melanocortin receptor 4	reporter gene, agonist		EC50	> 100000 nM
CNC(=O)[C@@]12C[C@@H]1[C@@H](n1cnc3c(NCc4cccc(Cl)c4)nc(Cl)nc31)[C@H](O)[C@@H]2O	Tspo	ligand displacement, radioligand		Ki	> 10000 nM
CSCC[C@H](NC(=O)[C@@H](NC(=O)[C@@H](N)Cc1ccc(O)cc1)C(C)C)C(=O)NCC(=O)N[C@@H](Cc1c[nH]cn1)C(=O)N[C@@H](Cc1ccccc1)C(=O)N[C@@H](CCCNC(=N)N)C(=O)N[C@@H](Cc1c[nH]c2ccccc12)C(=O)N[C@@H](CC(=O)O)C(=O)N[C@@H](CCCNC(=N)N)C(=O)O	Melanocortin receptor 4	reporter gene, agonist		EC50	660 nM
CCOC(=O)[C@@]12C[C@@H]1[C@@H](n1ccc3c(NC)nc(I)nc31)[C@H](O)[C@@H]2O	Tspo	ligand displacement, radioligand		Ki	> 10000 nM
N=C(N)NCCC[C@H](NC(=O)[C@H](CC(=O)O)NC(=O)[C@H](Cc1c[nH]c2ccccc12)NC(=O)[C@H](CCCNC(=N)N)NC(=O)[C@H](Cc1ccccc1)NC(=O)[C@@H](N)Cc1c[nH]cn1)C(=O)N[C@@H](Cc1ccccc1)C(=O)NCC(=O)O	Melanocortin receptor 4	reporter gene, agonist		EC50	8380 nM
CNC(=O)[C@@]12C[C@@H]1[C@@H](n1cnc3c(NC4CC4c4ccccc4)nc(C#Cc4ccccc4)nc31)[C@H](O)[C@@H]2O (mixture of isomers)	Tspo	ligand displacement, radioligand		Ki	> 10000 nM
O=C(Nc1ccncc1)c1cn(Cc2ccc(Cl)c(Cl)c2)c(=O)c2cnn(C3CCNCC3)c12	Fascin (FSCN1, Homo sapiens, UniProt Q16658)	binding, ITC		Kd	45 nM
CC/C=C\C/C=C\C/C=C\C/C=C\C/C=C\CCCC(=O)O	Peroxisome proliferator-activated receptor delta (PPARD, Homo sapiens, UniProt Q03181)	reporter gene, agonist, luciferase		EC50	90500 nM
Cc1cc2nc3c(=O)[nH]c(=O)nc-3n(C[C@H](O)[C@H](O)[C@H](O)COP(=O)(O)OP(=O)(O)OC[C@H]3O[C@@H](n4cnc5c(N)ncnc54)[C@H](O)[C@@H]3O)c2cc1C	Dihydrolipoyl dehydrogenase, mitochondrial (DLD, Homo sapiens, UniProt P09622)	binding	lysate	Kd	641 nM
Cc1nc2ccc(NC(=O)CCNC(=O)CCCc3ccc(CC(C(=O)O)C(=O)O)cc3)cc2s1	L-lactate dehydrogenase A chain (LDHA, Homo sapiens, UniProt P00338)	binding, SPR		Kd	58 nM
CCOC(=O)[C@@]12C[C@@H]1[C@@H](n1ccc3c(NC4CC4)nc(C#Cc4ccccc4)nc31)[C@H](O)[C@@H]2O	Tspo	ligand displacement, radioligand		Ki	> 10000 nM
CSCC[C@H](N)C(=O)NCC(=O)N[C@@H](Cc1c[nH]cn1)C(=O)N[C@@H](Cc1ccccc1)C(=O)N[C@@H](CCCNC(=N)N)C(=O)N[C@@H](Cc1c[nH]c2ccccc12)C(=O)O	Melanocortin receptor 4	reporter gene, agonist		EC50	41900 nM
O=C(OC[C@H]1OC[C@H](OC(=O)c2cc(O)c(O)c(O)c2)[C@@H](O)[C@@H]1O)c1cc(O)c(O)c(O)c1	Replicase polyprotein 1ab, main protease (rep, Severe acute respiratory syndrome coronavirus 2, UniProt P0DTD1)	binding, SPR		Kd	1180 nM
Cc1cnc(-c2ccc(-c3ccc(NC(=O)Nc4c(F)cc(F)cc4F)cc3F)c3c2C(=O)NC3)[nH]1	High affinity nerve growth factor receptor (NTRK1, Homo sapiens, UniProt P04629)	binding, competition with immobilised ligand		Kd	1 nM
N=C(N)NCCC[C@H](NC(=O)[C@@H](N)CC(=O)O)C(=O)N[C@@H](Cc1ccccc1)C(=O)O	Melanocortin receptor 4	reporter gene, agonist		EC50	> 100000 nM
